Screening data: PubChem, Johns Hopkins Ion Channel Center
MrgX1 antag = antagonists of human MrgX1 receptor. B-score at 10 µM. 1.3% of 310,000 active. MRGX1-HEK293 calcium flux, Fluo-4, BAM8-22 antagonism; stronger effect = lower value. Q96LB2. AID 588676;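 active = calcium-response B-score plate-corrected more than 3 library SD below zero, starting fluorescence within 5 deviations, no agonist response on first addition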;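 note: peak minus trough fluorescence over baseline after final BAM8-22 challenge near maximal dose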
Target sequence (Q96LB2 whole entry, looked up): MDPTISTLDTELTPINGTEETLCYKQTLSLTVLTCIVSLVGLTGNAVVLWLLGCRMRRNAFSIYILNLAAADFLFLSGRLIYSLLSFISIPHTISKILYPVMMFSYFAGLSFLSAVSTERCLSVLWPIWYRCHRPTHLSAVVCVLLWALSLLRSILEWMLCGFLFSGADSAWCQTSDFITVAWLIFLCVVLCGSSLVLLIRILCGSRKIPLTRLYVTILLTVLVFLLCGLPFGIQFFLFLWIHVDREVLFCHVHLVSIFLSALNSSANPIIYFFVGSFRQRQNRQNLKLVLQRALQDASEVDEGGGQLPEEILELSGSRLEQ
MrgX1 agonist = agonists of human MrgX1 receptor. Q96LB2. MrgX1-HEK293 cells, Fluo-4 calcium fluorescence, agonist mode; stronger effect = higher value. B-score at 10 µM. 0.44% of 310,000 active;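 active = calcium response B-score plate-corrected fluorescence ratio at least 3 library SD, with starting fluorescence B-score inside 5 SD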
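Material – MrgX1-expressing HEK293 cells · Input – 15,000 cells seeded per well · Dosing – compound as first of three additions · Times – overnight seeding, then 1 h dark dye loading · Measured by – kinetic Fluo-4 NW fluorescence of intracellular calcium · Read-out – B-scored fluorescence response ratio · Benchmarks – positive and negative control wells on each plate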
RGS4 pot = RGS4 potentiation or activation; HEK293 M3R/inducible RGS4, carbachol calcium flux Fluo4; stronger effect = lower value; B-score at 10 µM; 0.92% of 310,000 active; AID 463111;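 active = B-score of the integrated calcium signal more than 4 SD below the library mean, with starting fluorescence not abnormally high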;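 note: negative B-score means reduced calcium response which marks RGS4 activation or potentiation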
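System – HEK293 FlpIn-TREx cells, stable M3R, doxycycline-inducible RGS4 · Reagent – ECmax carbachol challenge · Times – compound preincubation 20 min at room temperature before agonist · Technique – Fluo4 fluorescence kinetic imaging of calcium · Measure – B score of integrated Fluo4 ratio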
RGS4 inh = human RGS4 inhibition | P49798 | HEK293 M3R/RGS4 inducible, Fluo-4 calcium flux; stronger effect = higher value; triggered by carbachol at its EC20 | 0.45% of 310,000 active | B-score at 10 µM;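 active = B-score, a plate-corrected calcium signal, over three deviations above library mean, with baseline fluorescence within five deviations of library mean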;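 note: RGS4 expression induced by doxycycline in cells with stable M3 receptor; B-score is computed from the integrated fluorescence ratio over baseline after carbachol; higher B-score means a larger calcium signal and so more RGS4 inhibition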
Target sequence (P49798 whole entry, looked up): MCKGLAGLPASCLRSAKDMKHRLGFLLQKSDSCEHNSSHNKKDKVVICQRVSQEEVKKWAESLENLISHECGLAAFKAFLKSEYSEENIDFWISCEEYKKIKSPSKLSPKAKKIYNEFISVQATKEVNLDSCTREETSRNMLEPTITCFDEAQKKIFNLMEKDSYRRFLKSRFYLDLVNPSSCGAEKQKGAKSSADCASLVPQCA
MrgX1 PAM = allosterically activates human MrgX1 receptor signaling. Q96LB2. MrgX1-HEK293, Fluo-4 calcium flux, FDSS; stronger effect = higher value. B-score at 10 µM. 0.63% of 310,000 active;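 active = plate-corrected calcium response at least 3 library SD above typical, normal starting fluorescence, not activating the receptor alone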;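 note: compound read alongside a low EC10 to EC30 dose of BAM8-22 agonist; peak minus trough fluorescence over baseline measured at the second addition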
RGS4 act valid = RGS4 activation, validation assay | shares compounds with RGS4 pot | HEK293 M3R/RGS4 inducible, carbachol calcium flux Fluo4 | inhibition, % at 10 µM | 89% of 1,100 active | AID 602282;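 active = inhibition above 3 SD of the buffer control wells, cut at about 41% in these data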;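 note: signal is the integrated peak-minus-minimum Fluo4 fluorescence over baseline ratio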
M3R Ca counter = RGS4 activator counter-screen hit in non-induced cells. shares compounds with RGS4 pot. AID 602283. inhibition, % at 10 µM. HEK293 M3R non-induced RGS4, Fluo4 calcium flux; after carbachol challenge at its EC90. 82% of 1,100 active;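 active = inhibition exceeding 3 SD of buffer-only control wells, cut at about 26% in these data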;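 note: percent drop in integrated peak-minus-baseline over baseline Fluo4 ratio after carbachol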
Numbers without * were called inactive; i = inactive; · = no result given; ! = repeats disagree. Hits are enriched below; roughly 3.5% of the tested compounds scored in any of these assays.

SMILES | MrgX1 antag | MrgX1 agonist | RGS4 pot | RGS4 inh | MrgX1 PAM | RGS4 act valid | M3R Ca counter
CC1CN(C(=O)c2ccc(COCC(F)(F)F)o2)CC(C)O1 (configuration not stated) | i | i | i | i | i | · | ·
CCn1c(C)cs/c1=N\S(=O)(=O)c1ccccc1 | i | i | i | i | i | · | ·
CN(C)S(=O)(=O)c1cccc(C(=O)Nc2ccc(S(=O)(=O)N3CCCC3)cc2)c1 | i | i | -7.9* | i | i | 70* | 84*
COc1ccccc1OCC(=O)Nc1cccc(-c2nnc(-c3ccco3)o2)c1 | i | i | -8.1* | i | i | 78* | 28*
Cn1cc(CN2C[C@]3(C)C[C@H]2CC(C)(C)C3)c(-c2ccc3c(c2)OCCO3)n1 | i | i | -8.9* | i | i | 88* | 47*
CN(C)c1ccc(/C=N/n2c(-c3ccccc3Br)n[nH]c2=S)cc1 | i | i | -12* | i | i | 94* | 94*
COc1ccc(CCNC(=O)C(=O)NCC2CCCN2S(=O)(=O)c2ccccc2)cc1 (configuration not stated) | i | i | -12* | i | i | 88* | 54*
CN(CCOc1ccc(Cl)cc1)C(=O)c1cc(-c2ccco2)nc2ccccc12 | i | i | -8.5* | i | i | 91* | 66*
CC1CC(C)(C)N(C(=O)CSc2ccc(-c3ccc(F)cc3)nn2)c2ccccc21 (configuration not stated) | i | i | -13* | i | i | 94* | 72*
CCC(=O)NC(=S)Nc1cccc(NC(=O)c2ccccc2)c1 | i | i | i | i | i | · | ·
CC(C)CCn1c(O)c(N=NC(=O)Cn2ccc(C(F)(F)F)n2)c2ccccc21 | i | i | -15* | i | i | 44* | 84*
CCN(CC)c1ccc(NC(=O)COc2ccc(N(C)S(=O)(=O)c3cccs3)cc2)cc1 | i | i | i | i | 7.9* | · | ·
c1ccc(Oc2cccc(OCCCCN3CCCC3)c2)cc1 | i | i | -11* | i | i | 94* | 88*
Cc1cc(NC(=O)C(C)C)ncc1NC(=O)Cc1ccccc1 | i | i | i | i | i | · | ·
CCc1ccc(CN2CCCC(CCC(=O)N3CCN(c4ccccn4)CC3)C2)o1 (configuration not stated) | i | i | i | i | i | · | ·
CCNc1nc(NC(C)(C)C)nc(N2CCCC2)n1 | i | i | -9* | i | i | 82* | 47*
C/C(CCc1oc2ccc(Br)cc2c1-c1ccc(C)o1)=N/O | -6.3* | i | i | i | i | · | ·
COc1ccc(NC(=O)CN(C)C(=O)c2cc(-c3ccccc3)nc3ccccc23)cc1 | i | i | -8.4* | i | i | 48* | 0
Cc1ccc(C(=O)OCC(=O)NCc2cccs2)cc1S(=O)(=O)N1CCOCC1 | i | i | i | i | i | · | ·
Nc1c(C=C2C=CC(=O)C=C2)c(=O)nc2sc(CC(=O)N3CCCC3)nn12 | i | i | i | i | i | · | ·
O=C(O)c1ccc2c(c1)C(=O)N(CCc1c[nH]c3ccccc13)C2=O | i | i | i | i | i | · | ·
O=C(NS(=O)(=O)Oc1cccc(Cl)c1Cl)OC[C@@H]1CCCN2CCCCC12 (some centres not stated) | i | i | i | i | i | · | ·
COc1cccc(C(=O)Nc2cccc(-c3nnc(-c4ccccc4)o3)c2)c1 | i | i | -11* | i | i | 76* | 37*
COc1ccc(C(=O)Nc2cccc(-c3cc4ccccc4oc3=O)c2)cc1[N+](=O)[O-] | i | i | · | · | i | · | ·
CCOC(=O)C1(CCCc2ccccc2)CCN(Cc2nccn2CC)CC1 | i | i | -11* | i | i | 92* | 84*
SMILES | MrgX1 antag | MrgX1 agonist | RGS4 pot | RGS4 inh | MrgX1 PAM | RGS4 act valid | M3R Ca counter
CN(C)CCC1Sc2ccccc2Oc2ccccc21 (configuration not stated) | i | i | -7.6* | i | i | 74* | 84*
COc1ccc(/C=C/CN2CCC(CO)(Cc3ccccc3Cl)CC2)cc1 | i | i | -9.7* | i | i | 89* | 40*
C#CC[N+]1(CC#Cc2ccccc2)CCCCC1 | i | i | i | i | i | · | ·
Cc1ccc(COc2ccc(CNCCCN3CCCCCC3=O)cc2)cc1 | i | i | -12* | i | i | 93* | 65*
COc1cccc(C2SCC(=O)N2c2ccc(Br)cc2)c1OC (configuration not stated) | i | i | -9.8* | i | i | 91* | 92*
Cc1cc(C)c(S(=O)(=O)ON2C(=O)c3ccccc3C2=O)cc1C | i | i | i | i | i | · | ·
COc1ccc(C2c3ccc4ccccc4c3Oc3ncn(CCCN(C)C)c(=N)c32)cc1 (configuration not stated) | i | i | -8.6* | i | i | 40* | 84*
Cc1cnc(NC(=O)c2ccc(-c3nc4ccccc4s3)o2)s1 | i | i | -9.7* | i | i | 79* | 32*
Cc1[nH]c2ccccc2c1C(=O)CSc1ccc(Cl)cc1 | i | i | i | i | i | · | ·
COCCOn1c(SCCOC)nc2ccccc2c1=O | i | i | i | i | i | · | ·
CC(C)OCCCN(C)C1CCN(S(=O)(=O)c2ccc(-c3cc(C(F)(F)F)no3)s2)CC1 | i | i | -7.7* | i | i | 49* | 84*
O=C1Nc2ccccc2C1=Nc1ccc(F)cc1 | i | i | i | i | i | · | ·
COC(=O)CSc1nc(SCc2ccccc2Cl)nc2c1CCCC2 | i | i | -8* | i | i | 48* | 84*
CS(=O)(=O)N1CC(C(=O)NC2CCCC2)Oc2ccc(Cl)cc21 (configuration not stated) | i | i | i | i | i | · | ·
O=C(NCCc1ccccc1)c1ccc2c(=O)[nH]c3c(C(=O)NCC4CCCO4)sc(=S)n3c2c1 (configuration not stated) | i | i | i | i | i | · | ·
Cc1cc2oc(=O)c(CC(=O)NCCCN(C)C)c(C)c2c2occ(C(C)(C)C)c12 | i | i | -7.9* | i | i | 90* | 51*
CCN(C(=O)CSc1nnc(-c2c[nH]c3ccccc23)o1)C1CCS(=O)(=O)C1 (configuration not stated) | i | i | i | i | i | · | ·
O=C(CSCc1ccccc1)N1CCN(c2ccc(F)cc2)CC1 | i | i | i | i | i | · | ·
